# Several values for one entry are separate records, joined by “and”; a condition that tells them apart may be missing. Identical values can stand only once.
# Legend:
# [1] = Tissue biodistribution and regional brain uptake in rats; type: in vivo, male Sprague-Dawley rats; details: for Blood uptake: i.v., mean ± SD
# [2] = Ex vivo autoradiography of rat brain; type: in vivo, male Sprague-Dawley rat; details: rat sacrificed 1 h p.i., 1 mm coronal sections
# In short: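 A single mature male Sprague-Dawley rat received ∼500 μCi of the 18F-labelled test compound by tail-vein injection under isoflurane/oxygen anaesthesia. The rat recovered and was euthanised 1 h later. The brain was taken out quickly and set in a metal brain matrix with 1 mm slots. A 1.0 mm slice through the striatum was imaged by flatbed scanner and by electronic autoradiography.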
# [3] = biological target: T1, human VAChT (Homo sapiens, UniProt Q16572); test: VAChT binding, competition against [^3H]vesamicol
# T1 sequence (Q16572 1-532): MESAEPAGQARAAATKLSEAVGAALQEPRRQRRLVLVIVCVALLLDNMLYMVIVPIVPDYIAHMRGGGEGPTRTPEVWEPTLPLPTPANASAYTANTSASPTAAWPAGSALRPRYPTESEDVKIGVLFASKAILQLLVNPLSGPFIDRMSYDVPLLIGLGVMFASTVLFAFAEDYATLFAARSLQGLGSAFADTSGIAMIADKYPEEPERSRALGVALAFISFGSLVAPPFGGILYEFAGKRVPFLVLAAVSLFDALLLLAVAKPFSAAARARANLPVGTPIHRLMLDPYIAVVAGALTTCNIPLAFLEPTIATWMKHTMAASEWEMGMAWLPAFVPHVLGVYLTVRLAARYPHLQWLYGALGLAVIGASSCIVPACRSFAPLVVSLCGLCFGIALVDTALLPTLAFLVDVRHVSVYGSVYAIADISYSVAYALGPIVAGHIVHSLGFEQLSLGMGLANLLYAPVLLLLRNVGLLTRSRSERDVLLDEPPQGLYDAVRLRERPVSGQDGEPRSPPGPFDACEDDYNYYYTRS
# [4] = 5 min p.i., rat brain dissection
compound,measurement,setting,value
(-)-trans-2-Hydroxy-3-(4-(4-[^18F]fluorobenzoyl)piperidino)tetralin [(-)-[^18F]9e],Bone uptake,[1]; 5 min p.i.,0.334 ± 0.047 %ID/g
same,Brain uptake,[1]; 5 min p.i.,0.823 ± 0.091 %ID/g
same,Fat uptake,[1]; 5 min p.i.,0.132 ± 0.095 %ID/g
same,Heart uptake,[1]; 5 min p.i.,0.321 ± 0.027 %ID/g
same,Kidney uptake,[1]; 5 min p.i.,2.02 %ID/g and 2.018 ± 0.448 %ID/g
same,Muscle uptake,[1]; 5 min p.i.,0.091 ± 0.018 %ID/g
same,Blood uptake,"[1]; 5 min p.i., n=4 rats",0.073 ± 0.010 %ID/g
same,Initial uptake in cerebellum,[1]; [4],0.743 %ID/g
same,Initial uptake in cortex,[1]; [4],0.911 %ID/g
same,Initial uptake in hippocampus,[1]; [4],0.837 %ID/g
same,Initial uptake in striatum,[1]; [4],0.911 %ID/g
same,Bone uptake,[1]; 30 min p.i.,0.157 ± 0.004 %ID/g
same,Brain uptake,[1]; 30 min p.i.,0.226 ± 0.014 %ID/g
same,Fat uptake,[1]; 30 min p.i.,0.207 ± 0.018 %ID/g
same,Heart uptake,[1]; 30 min p.i.,0.109 ± 0.014 %ID/g
same,Kidney uptake,[1]; 30 min p.i.,1.896 ± 0.333 %ID/g
same,Lung uptake,[1]; 30 min p.i.,0.481 ± 0.088 %ID/g
same,Muscle uptake,[1]; 30 min p.i.,0.080 ± 0.008 %ID/g
same,Blood uptake,"[1]; 30 min p.i., n=4 rats",0.037 ± 0.002 %ID/g
same,Bone uptake,[1]; 1 h p.i.,0.148 ± 0.015 %ID/g
same,Brain uptake,[1]; 1 h p.i.,0.124 ± 0.013 %ID/g
same,Fat uptake,[1]; 1 h p.i.,0.241 ± 0.021 %ID/g
same,Heart uptake,[1]; 1 h p.i.,0.066 ± 0.008 %ID/g
same,Kidney uptake,[1]; 1 h p.i.,1.298 ± 0.372 %ID/g
same,Lung uptake,[1]; 1 h p.i.,0.327 ± 0.022 %ID/g
same,Muscle uptake,[1]; 1 h p.i.,0.056 ± 0.010 %ID/g
same,Blood uptake,"[1]; 1 h p.i., n=4 rats",0.029 ± 0.005 %ID/g
same,Bone uptake,[1]; 2 h p.i.,0.138 ± 0.006 %ID/g
same,Brain uptake,[1]; 2 h p.i.,0.095 ± 0.016 %ID/g
same,Fat uptake,[1]; 2 h p.i.,0.249 ± 0.036 %ID/g
same,Heart uptake,[1]; 2 h p.i.,0.047 ± 0.009 %ID/g
same,Kidney uptake,[1]; 2 h p.i.,1.339 ± 0.160 %ID/g
same,Lung uptake,[1]; 2 h p.i.,0.199 ± 0.032 %ID/g
same,Muscle uptake,[1]; 2 h p.i.,0.035 ± 0.007 %ID/g
same,Blood uptake,"[1]; 2 h p.i., n=4 rats",0.020 ± 0.002 %ID/g
same,accumulation in the cortex (autoradiogram),[2],moderate accumulation
same,accumulation in the striatum (autoradiogram),[2],high accumulation
"O=C(c1ccc([N+](=O)[O-])cc1)C1CCN([C@@H]2Cc3ccccc3C[C@H]2O)CC1 (racemic) [Compound 9d, (±)-trans-2-Hydroxy-3-(4-(4-nitrobenzoyl)piperidino)tetralin]",IC50,[3],0.48 ± 0.03 nM
"Nc1ccc(C(=O)C2CCN([C@@H]3Cc4ccccc4C[C@H]3O)CC2)cc1 (racemic) [Compound 9c, (±)-trans-2-Hydroxy-3-(4-(4-aminobenzoyl)piperidino)tetralin]",IC50,[3],1.68 ± 0.04 nM
(+)-trans-2-Hydroxy-3-(4-(4-[^18F]fluorobenzoyl)piperidino)tetralin [(+)-[^18F]9e],Bone uptake,[1]; 5 min p.i.,0.187 ± 0.015 %ID/g
same,Brain uptake,[1]; 5 min p.i.,0.350 ± 0.040 %ID/g
same,Fat uptake,[1]; 5 min p.i.,0.052 ± 0.017 %ID/g
same,Heart uptake,[1]; 5 min p.i.,0.194 ± 0.006 %ID/g
same,Kidney uptake,[1]; 5 min p.i.,0.791 ± 0.123 %ID/g
same,Liver uptake,[1]; 5 min p.i.,1.849 ± 0.566 %ID/g
same,Lung uptake,[1]; 5 min p.i.,0.904 ± 0.161 %ID/g
same,Muscle uptake,[1]; 5 min p.i.,0.047 ± 0.010 %ID/g
same,Ratio Striatum: Cerebellum,[1]; 5 min p.i.,1.15 ± 0.04
same,Ratio Striatum: Cortex,[1]; 5 min p.i.,0.92 ± 0.02
same,Ratio Striatum: Hippocampus,[1]; 5 min p.i.,0.99 ± 0.04
same,Ratio Striatum: Total Brain,[1]; 5 min p.i.,1.02 ± 0.03
same,Blood uptake,"[1]; 5 min p.i., n=4 rats",0.136 ± 0.020 %ID/g
same,Ratio Striatum: Blood,"[1]; 5 min p.i., %ID/g striatum divided by %ID/g non-striatal tissue, n=4 rats",2.67 ± 0.57
same,Bone uptake,[1]; 30 min p.i.,0.277 ± 0.080 %ID/g
same,Brain uptake,[1]; 30 min p.i.,0.071 ± 0.012 %ID/g
same,Fat uptake,[1]; 30 min p.i.,0.108 ± 0.053 %ID/g
same,Heart uptake,[1]; 30 min p.i.,0.094 ± 0.013 %ID/g
same,Kidney uptake,[1]; 30 min p.i.,0.416 ± 0.048 %ID/g
same,Liver uptake,[1]; 30 min p.i.,1.239 ± 0.271 %ID/g
same,Lung uptake,[1]; 30 min p.i.,0.332 ± 0.073 %ID/g
same,Muscle uptake,[1]; 30 min p.i.,0.051 ± 0.010 %ID/g
same,Ratio Striatum: Blood,[1]; 30 min p.i.,0.95 ± 0.18
same,Ratio Striatum: Cerebellum,[1]; 30 min p.i.,1.3 ± 0.07
same,Ratio Striatum: Cortex,[1]; 30 min p.i.,1.08 ± 0.09
same,Ratio Striatum: Hippocampus,[1]; 30 min p.i.,0.93 ± 0.03
same,Ratio Striatum: Total Brain,[1]; 30 min p.i.,1.13 ± 0.04
same,Blood uptake,"[1]; 30 min p.i., n=4 rats",0.087 ± 0.016 %ID/g
same,Bone uptake,[1]; 1 h p.i.,0.399 ± 0.078 %ID/g
same,Brain uptake,[1]; 1 h p.i.,0.041 ± 0.002 %ID/g
same,Fat uptake,[1]; 1 h p.i.,0.154 ± 0.065 %ID/g
same,Heart uptake,[1]; 1 h p.i.,0.051 ± 0.005 %ID/g
same,Kidney uptake,[1]; 1 h p.i.,0.291 ± 0.032 %ID/g
same,Liver uptake,[1]; 1 h p.i.,0.814 ± 0.120 %ID/g
same,Lung uptake,[1]; 1 h p.i.,0.188 ± 0.035 %ID/g
same,Muscle uptake,[1]; 1 h p.i.,0.034 ± 0.008 %ID/g
same,Ratio Striatum: Blood,[1]; 1 h p.i.,0.9 ± 0.23
same,Ratio Striatum: Cerebellum,[1]; 1 h p.i.,1.17 ± 0.12
same,Ratio Striatum: Cortex,[1]; 1 h p.i.,0.95 ± 0.09
same,Ratio Striatum: Hippocampus,[1]; 1 h p.i.,0.98 ± 0.14
same,Ratio Striatum: Total Brain,[1]; 1 h p.i.,1.02 ± 0.09
same,Blood uptake,"[1]; 1 h p.i., n=4 rats",0.048 ± 0.007 %ID/g
same,Bone uptake,[1]; 2 h p.i.,0.532 ± 0.096 %ID/g
same,Brain uptake,[1]; 2 h p.i.,0.022 ± 0.004 %ID/g
same,Fat uptake,[1]; 2 h p.i.,0.150 ± 0.062 %ID/g
same,Heart uptake,[1]; 2 h p.i.,0.031 ± 0.006 %ID/g
same,Kidney uptake,[1]; 2 h p.i.,0.194 ± 0.027 %ID/g
same,Liver uptake,[1]; 2 h p.i.,0.692 ± 0.081 %ID/g
same,Lung uptake,[1]; 2 h p.i.,0.112 ± 0.023 %ID/g
same,Muscle uptake,[1]; 2 h p.i.,0.022 ± 0.005 %ID/g
same,Ratio Striatum: Blood,[1]; 2 h p.i.,0.87 ± 0.11
same,Ratio Striatum: Cerebellum,[1]; 2 h p.i.,1.14 ± 0.09
same,Ratio Striatum: Cortex,[1]; 2 h p.i.,0.91 ± 0.15
same,Ratio Striatum: Hippocampus,[1]; 2 h p.i.,0.99 ± 0.08
same,Ratio Striatum: Total Brain,[1]; 2 h p.i.,1.04 ± 0.06
same,Blood uptake,"[1]; 2 h p.i., n=4 rats",0.027 ± 0.002 %ID/g

# — PMC2765529 (Journal of medicinal chemistry, 2009)
